Laboratory results published in ChEMBL document CHEMBL4017535 (J Med Chem, 2017).

Legend:
[1] = Oral bioavailability in rat at 1 mg/kg; type: ADME, organism-based; conditions: in vivo
Method in brief: (§1)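 In rats, 1 mg/kg was given by both IV and PO routes. IV clearance is unbound (Cl_p,u, L/hr/kg). FaFg is taken as F/(1-Clp/Qh), using rat Qh 3.8 L/hr/kg. Unbound plasma fraction was determined in rat plasma.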

[2] = Oral bioavailability in mouse at 10 mg/kg; type: ADME, organism-based; conditions: in vivo
Method in brief: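 Mouse PK: 3 mg/kg IV and 10 mg/kg PO. Clearance is expressed unbound, Cl_p,u in L/hr/kg. AUC is unbound, in µM*hr. FaFg is computed as F/(1-Clp/Qh), with mouse liver blood flow Qh 5.2 L/hr/kg. Unbound plasma fraction was measured separately.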

[3] = Oral bioavailability in human at 1 mg; type: ADME, organism-based; conditions: in vivo
Method in brief: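 Human F (%) was estimated from observed F in preclinical species. It accompanies a clinical 1 mg oral dose given to cancer patients (n = 3).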

[4] = Half life in mouse at 10 mg/kg, po; type: ADME, organism-based; conditions: in vivo
[5] = molecular target: Adenosine receptor A1 (Homo sapiens) (UniProt P30542); assay: Displacement of [3H]-DPCPX from recombinant human adenosine A1 receptor expressed in CHO cells at 10 uM; type: cell-based
[6] = Intrinsic clearance in mouse liver microsomes; type: ADME, microsome; conditions: read-out: CLH (converted)
[7] = Intrinsic clearance in human hepatocytes; type: ADME, cell-based, Hepatocyte; conditions: read-out: CLH (converted)
[8] = tested on: Kasumi 1; assay: Antitumor activity against gamma-irradiated human Kasumi-1 cells xenografted in NOD.SCID mouse assessed as tumor growth inhibition at 1 mg/kg, po qd for 25 days relative to control; type: functional; conditions: Kasumi 1, light or radiation study, 600 h, read-out: TGI
Method in brief: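 Kasumi-1 AML xenograft in mice, with tumor growth inhibition (TGI) as the read-out. For the test agent, dosing was oral, once daily at 1 mg/kg for 25 days, with tolerability tracked as body-weight loss. For 5-azacitidine, dosing was IV, Q7d, at 8 mg/kg.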

[9] = Permeability in MDCK cells; type: ADME, cell-based, Canis lupus familiaris; conditions: dog, read-out: permeability
[10] = molecular target: E3 ubiquitin-protein ligase TRIM33 (Homo sapiens, UniProt Q9UPN9); assay: Binding affinity to human TRIM33 (PHD, Bromo) (D882 to A1087 residues) expressed in bacterial expression system by BROMOscan assay
[11] = tested on: Mus musculus; assay: Inhibition of LPS-induced IL-6 release in po dosed CD-1 mouse serum administered for 1 hr followed by LPS challenge measured after 2 hrs by immunoassay; type: functional, organism-based
Method in brief: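 Compound given orally to mice, followed by an LPS challenge. Plasma IL-6 and plasma compound concentration were both measured 2 hours after LPS. Inhibition was related to dose and to plasma concentration at the time of cytokine measurement. Values are mean ± SE, n=5 per group.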

[12] = Intrinsic clearance in monkey hepatocytes; type: ADME, cell-based, Macaca mulatta, Hepatocyte; conditions: rhesus monkey, read-out: CLH (converted)
[13] = Fraction unbound in mouse plasma at 1 uM after 4 hrs by LC-MS/MS method; type: ADME, cell-free
[14] = tested on: MX1; assay: Antiproliferative activity against human MX1 cells after 72 hrs by Cell Titer Glo assay; type: functional, cell-based; conditions: MX1, 72 h
[15] = molecular target: T1, Protein polybromo-1 (Homo sapiens, UniProt Q86U86); assay: Binding affinity to human PBRM1 bromodamian-5 (S645 to D766 residues) expressed in bacterial expression system by BROMOscan assay
[16] = molecular target: Adenosine receptor A2a (Homo sapiens) (UniProt P29274); conditions: HEK293, 10 uM
[17] = molecular target: Bromodomain-containing protein 4 (Homo sapiens, UniProt O60885); assay: Binding affinity to N-terminal His6-tagged human BRD4 BD1 to BD2 (K57 to K550 residues) by isothermal titration calorimetry
[18] = Oral bioavailability in monkey; type: ADME, organism-based, Macaca mulatta; conditions: rhesus monkey, in vivo
[19] = Intrinsic clearance in human liver microsomes at 10 uM preincubated for 5 mins followed by NADPH addition measured after 60 mins by HPLC-UV-MS analysis; type: ADME, microsome; conditions: read-out: CLH
[20] = Plasma clearance in rat at 1 mg/kg, iv; type: ADME, organism-based
[21] = organism: Rattus norvegicus; assay: Drug excretion in rat using radiolabelled compound; type: ADME; conditions: in vivo
[22] = Half life in human at 1 mg, po; type: ADME; conditions: in vivo
Method in brief: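 Clinical PK in subjects with cancer after a single 1 mg oral dose, n = 3. Apparent clearance was reported as PO CLp/F in L/hr.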

[23] = molecular target: T1, Protein polybromo-1; assay: Binding affinity to human PBRM1 bromodomain-2 (S178 to E291 residues) expressed in bacterial expression system by BROMOscan assay
[24] = Fraction unbound in rat plasma at 1 uM after 4 hrs by LC-MS/MS method; type: ADME, cell-free
[25] = molecular target: Bromodomain-containing protein 3 (Homo sapiens, UniProt Q15059); assay: Binding affinity to BRD3 BD1 to BD2 (P24 to A416 residues) (unknown origin)
[26] = tested on: Mus musculus; assay: Oral absorption in mouse at 10 mg/kg; type: ADME, organism-based; conditions: in vivo
Method in brief: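 Oral absorption is expressed as FaFg, calculated as F/(1-Clp/Qh). Liver blood flow (Qh) was 5.2 L/hr/kg for mouse and 3.8 L/hr/kg for rat. Mouse dosing was 3 mg/kg IV and 10 mg/kg PO; rat dosing was 1 mg/kg IV and PO.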

[27] = molecular target: Transcription initiation factor TFIID subunit 1-like (Homo sapiens, UniProt Q8IZX4); assay: Binding affinity to human TAF1L (2) (Q1523 to D1654 residues) expressed in bacterial expression system by BROMOscan assay
[28] = molecular target: Bromodomain adjacent to zinc finger domain protein 2A (Homo sapiens, UniProt Q9UIF9); assay: Binding affinity to human BAZ2A (M1792 to L1905 residues) expressed in bacterial expression system by BROMOscan assay
[29] = Intrinsic clearance in dog hepatocytes; type: ADME, cell-based, Canis lupus familiaris, Hepatocyte; conditions: read-out: CLH (converted)
[30] = Intrinsic clearance in rat hepatocytes; type: ADME, cell-based, Hepatocyte; conditions: read-out: CLH (converted)
[31] = tested on: Liver; assay: Unbound intrinsic clearance in rat liver microsomes at 10 uM preincubated for 5 mins followed by NADPH addition measured after 60 mins by HPLC-UV-MS analysis; type: ADME, microsome; conditions: 1 h
[32] = tested on: Rattus norvegicus; assay: Unbound AUC in rat at 1 mg/kg, po; conditions: in vivo
[33] = molecular target: Histone acetyltransferase KAT2A (Homo sapiens, UniProt Q92830); assay: Binding affinity to human GCN5L2 (E726 to K837 residues) expressed in bacterial expression system by BROMOscan assay
[34] = tested on: Rattus norvegicus; assay: Plasma unbound clearance in rat at 1 mg/kg, iv; type: ADME, organism-based; conditions: in vivo; method in brief: as §1

T1 sequence (Q86U86 whole entry, the tested form may be a part): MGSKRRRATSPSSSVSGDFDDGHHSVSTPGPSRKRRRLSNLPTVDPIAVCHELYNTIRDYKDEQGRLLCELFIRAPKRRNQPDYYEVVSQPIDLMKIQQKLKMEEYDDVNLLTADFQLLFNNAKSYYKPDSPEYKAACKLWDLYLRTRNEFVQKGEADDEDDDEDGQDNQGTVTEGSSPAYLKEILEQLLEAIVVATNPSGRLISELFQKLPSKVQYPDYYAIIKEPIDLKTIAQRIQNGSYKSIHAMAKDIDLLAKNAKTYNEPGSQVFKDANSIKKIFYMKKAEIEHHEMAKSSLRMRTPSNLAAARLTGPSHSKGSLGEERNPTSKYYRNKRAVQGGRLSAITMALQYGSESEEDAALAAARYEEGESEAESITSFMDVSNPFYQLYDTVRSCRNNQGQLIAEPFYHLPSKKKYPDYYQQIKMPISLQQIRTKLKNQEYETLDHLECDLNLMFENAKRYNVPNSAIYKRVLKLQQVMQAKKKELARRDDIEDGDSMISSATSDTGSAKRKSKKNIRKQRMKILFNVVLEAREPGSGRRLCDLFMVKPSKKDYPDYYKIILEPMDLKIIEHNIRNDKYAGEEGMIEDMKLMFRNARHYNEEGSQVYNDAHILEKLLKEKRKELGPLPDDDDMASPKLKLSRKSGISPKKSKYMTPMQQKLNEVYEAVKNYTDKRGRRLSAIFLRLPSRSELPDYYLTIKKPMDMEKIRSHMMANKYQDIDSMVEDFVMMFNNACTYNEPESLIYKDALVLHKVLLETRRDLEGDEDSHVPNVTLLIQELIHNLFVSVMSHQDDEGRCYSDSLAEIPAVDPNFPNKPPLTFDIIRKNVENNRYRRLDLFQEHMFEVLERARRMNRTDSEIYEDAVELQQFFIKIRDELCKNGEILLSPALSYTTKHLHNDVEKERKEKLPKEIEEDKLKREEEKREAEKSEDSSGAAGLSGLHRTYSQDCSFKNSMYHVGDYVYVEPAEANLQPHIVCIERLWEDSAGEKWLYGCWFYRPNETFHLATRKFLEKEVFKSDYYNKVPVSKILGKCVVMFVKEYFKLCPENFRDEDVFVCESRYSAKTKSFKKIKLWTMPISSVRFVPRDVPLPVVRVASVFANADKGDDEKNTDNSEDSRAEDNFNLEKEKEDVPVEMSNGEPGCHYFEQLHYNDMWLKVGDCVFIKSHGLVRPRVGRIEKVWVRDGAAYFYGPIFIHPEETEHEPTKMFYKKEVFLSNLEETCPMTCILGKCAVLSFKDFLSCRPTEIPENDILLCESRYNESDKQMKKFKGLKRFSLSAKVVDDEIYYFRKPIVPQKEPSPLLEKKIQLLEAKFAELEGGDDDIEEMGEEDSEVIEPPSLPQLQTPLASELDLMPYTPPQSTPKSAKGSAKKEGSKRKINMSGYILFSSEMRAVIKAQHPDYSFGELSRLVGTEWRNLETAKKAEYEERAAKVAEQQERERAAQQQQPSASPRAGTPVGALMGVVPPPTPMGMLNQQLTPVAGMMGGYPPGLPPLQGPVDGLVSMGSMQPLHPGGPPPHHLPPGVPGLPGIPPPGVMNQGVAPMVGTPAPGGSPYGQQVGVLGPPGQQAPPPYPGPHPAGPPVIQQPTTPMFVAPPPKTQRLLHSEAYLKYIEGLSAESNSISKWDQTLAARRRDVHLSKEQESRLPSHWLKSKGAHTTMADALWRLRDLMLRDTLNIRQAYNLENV
E3 ubiquitin-protein ligase TRIM33, sequence (Q9UPN9 whole entry, the tested form may be a part): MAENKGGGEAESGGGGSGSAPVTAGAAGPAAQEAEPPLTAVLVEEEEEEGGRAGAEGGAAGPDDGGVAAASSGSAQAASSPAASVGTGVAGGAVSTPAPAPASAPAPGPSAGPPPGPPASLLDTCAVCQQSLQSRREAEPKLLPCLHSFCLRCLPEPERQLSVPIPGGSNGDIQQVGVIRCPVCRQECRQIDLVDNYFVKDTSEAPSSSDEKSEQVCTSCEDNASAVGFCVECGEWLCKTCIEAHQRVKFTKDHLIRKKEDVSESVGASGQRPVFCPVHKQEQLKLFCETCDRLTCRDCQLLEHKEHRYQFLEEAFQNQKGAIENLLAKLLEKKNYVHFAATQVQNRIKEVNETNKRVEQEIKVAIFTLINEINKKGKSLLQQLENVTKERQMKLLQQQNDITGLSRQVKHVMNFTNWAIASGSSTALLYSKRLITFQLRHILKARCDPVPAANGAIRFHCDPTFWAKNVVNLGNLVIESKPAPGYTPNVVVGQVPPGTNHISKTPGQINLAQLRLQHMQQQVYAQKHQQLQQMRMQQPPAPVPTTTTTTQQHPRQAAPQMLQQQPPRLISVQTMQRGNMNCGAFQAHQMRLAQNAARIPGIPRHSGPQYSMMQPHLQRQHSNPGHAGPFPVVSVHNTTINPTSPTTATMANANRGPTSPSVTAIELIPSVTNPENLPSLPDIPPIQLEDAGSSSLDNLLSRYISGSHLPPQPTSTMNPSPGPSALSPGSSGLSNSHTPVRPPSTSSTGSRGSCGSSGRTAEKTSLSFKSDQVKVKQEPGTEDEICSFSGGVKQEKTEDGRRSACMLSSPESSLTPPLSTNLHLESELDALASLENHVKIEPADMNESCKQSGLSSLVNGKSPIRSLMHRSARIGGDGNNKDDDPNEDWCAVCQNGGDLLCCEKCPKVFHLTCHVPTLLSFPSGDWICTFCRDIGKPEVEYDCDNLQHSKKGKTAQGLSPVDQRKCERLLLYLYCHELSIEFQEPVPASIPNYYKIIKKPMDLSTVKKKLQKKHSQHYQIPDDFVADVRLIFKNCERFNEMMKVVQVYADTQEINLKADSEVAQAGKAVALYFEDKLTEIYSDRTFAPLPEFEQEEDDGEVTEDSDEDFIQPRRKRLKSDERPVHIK
Adenosine receptor A1 (Homo sapiens), sequence (P30542 whole entry): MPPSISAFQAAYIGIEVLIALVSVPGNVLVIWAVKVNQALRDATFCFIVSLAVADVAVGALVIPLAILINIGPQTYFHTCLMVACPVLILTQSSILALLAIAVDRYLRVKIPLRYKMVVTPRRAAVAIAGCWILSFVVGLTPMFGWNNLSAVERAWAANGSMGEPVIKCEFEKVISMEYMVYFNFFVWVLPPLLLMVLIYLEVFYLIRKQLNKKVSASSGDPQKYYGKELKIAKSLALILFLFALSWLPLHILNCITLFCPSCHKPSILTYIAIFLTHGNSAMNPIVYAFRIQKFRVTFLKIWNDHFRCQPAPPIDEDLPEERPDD
Bromodomain-containing protein 3, sequence (Q15059 whole entry, the tested form may be a part): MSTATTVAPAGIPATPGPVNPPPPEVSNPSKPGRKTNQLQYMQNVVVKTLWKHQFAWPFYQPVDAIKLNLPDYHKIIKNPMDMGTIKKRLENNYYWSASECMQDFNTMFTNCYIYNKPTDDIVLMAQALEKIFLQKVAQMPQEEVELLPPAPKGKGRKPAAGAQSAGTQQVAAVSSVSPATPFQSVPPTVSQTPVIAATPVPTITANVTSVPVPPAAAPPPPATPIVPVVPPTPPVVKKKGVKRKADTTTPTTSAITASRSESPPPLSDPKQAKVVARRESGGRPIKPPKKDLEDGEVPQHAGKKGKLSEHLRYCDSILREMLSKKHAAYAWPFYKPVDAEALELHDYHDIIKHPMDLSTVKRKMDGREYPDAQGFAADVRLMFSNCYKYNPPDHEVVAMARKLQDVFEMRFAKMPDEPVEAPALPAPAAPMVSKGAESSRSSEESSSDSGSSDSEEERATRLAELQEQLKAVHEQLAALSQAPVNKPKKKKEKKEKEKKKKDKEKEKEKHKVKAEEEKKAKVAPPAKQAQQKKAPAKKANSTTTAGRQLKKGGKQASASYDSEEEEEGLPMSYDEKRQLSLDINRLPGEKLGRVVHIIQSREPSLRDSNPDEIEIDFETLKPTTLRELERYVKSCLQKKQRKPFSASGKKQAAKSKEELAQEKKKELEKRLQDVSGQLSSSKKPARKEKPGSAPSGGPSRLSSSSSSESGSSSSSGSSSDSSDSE
Histone acetyltransferase KAT2A, sequence (Q92830 whole entry, the tested form may be a part): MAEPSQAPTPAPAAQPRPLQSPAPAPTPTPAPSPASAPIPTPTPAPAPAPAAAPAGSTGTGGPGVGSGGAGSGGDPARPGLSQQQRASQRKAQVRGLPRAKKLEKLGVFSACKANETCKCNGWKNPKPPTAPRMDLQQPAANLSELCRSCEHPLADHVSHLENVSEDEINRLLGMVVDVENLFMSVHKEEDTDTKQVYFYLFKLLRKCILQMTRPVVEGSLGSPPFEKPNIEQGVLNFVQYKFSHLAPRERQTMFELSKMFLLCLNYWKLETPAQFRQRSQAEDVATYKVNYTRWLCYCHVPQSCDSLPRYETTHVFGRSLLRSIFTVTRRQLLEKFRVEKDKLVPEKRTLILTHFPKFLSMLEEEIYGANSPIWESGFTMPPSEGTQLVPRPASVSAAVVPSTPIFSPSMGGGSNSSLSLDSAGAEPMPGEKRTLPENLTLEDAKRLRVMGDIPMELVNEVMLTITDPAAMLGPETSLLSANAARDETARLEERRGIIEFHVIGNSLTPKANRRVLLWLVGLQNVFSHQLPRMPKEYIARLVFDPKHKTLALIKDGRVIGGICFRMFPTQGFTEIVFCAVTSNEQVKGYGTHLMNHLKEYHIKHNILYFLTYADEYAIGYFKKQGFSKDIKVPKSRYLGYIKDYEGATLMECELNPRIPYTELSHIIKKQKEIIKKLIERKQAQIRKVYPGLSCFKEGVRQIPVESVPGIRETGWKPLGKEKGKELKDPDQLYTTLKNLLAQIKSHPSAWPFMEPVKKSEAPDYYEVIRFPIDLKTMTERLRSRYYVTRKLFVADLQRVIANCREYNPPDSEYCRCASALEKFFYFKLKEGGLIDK

bioavailability [1]: 65%
bioavailability [2]: 68 to 83%
bioavailability [3]: 50%
half-life [4]: 2.7 h
inhibition [5]: 97%
CLint scaled [6]: 138 mL/min/kg
CLint scaled [7]: 14.5 mL/min/kg
Papp [9]: 29 ×10⁻⁶ cm/s
Kd [10]: > 1000 nM
CLint scaled [12]: 51.7 mL/min/kg
fraction unbound at 4 h, 1 µM [13]: 0.02
Kd [15]: > 1000 nM
inhibition [16]: 87%
Kd [17]: < 10 nM
bioavailability [18]: 33%
CLint scaled at 10 µM [19]: < 25 mL/min/kg
clearance [20]: 10 mL/min/kg
Drug excretion [21]: 76 %ID
half-life [22]: 25.1 h
Kd [23]: > 1000 nM
fraction unbound at 4 h, 1 µM [24]: 0.023
Ki [25]: 12.2 nM
FaFg [26]: 0.9
Kd [27]: > 1000 nM
Kd [28]: > 1000 nM
CLint scaled [29]: 35 mL/min/kg
CLint scaled [30]: 66.7 mL/min/kg
CL free [31]: < 81.7 mL/min/kg
fAUC [32]: 0.27 µM·h
Kd [33]: > 1000 nM
clearance [34]: 450 mL/min/kg
SMILES: CCS(=O)(=O)Nc1ccc(Oc2ccc(F)cc2F)c(-c2cn(C)c(=O)c3[nH]ccc23)c1 [MIVEBRESIB]
inhibition in vivo at 1 mg/kg [8]: 99%
inhibition [11]: Dose-dependent effect
EC50 [14]: 13 nM
